The values that follow come from article PMC4325620 (Memórias do Instituto Oswaldo Cruz, 2014).

Assay [1] concerns intracellular amastigotes of Leishmania (Leishmania) amazonensis. Type of assay: cell-based, Leishmania (L.) amazonensis (IFLA/BR/1967/PH8). To be noted: for IC50: Peritoneal macrophage; for reduction of infection index: 72 h. The essentials: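 Resident peritoneal macrophages from 6-week-old female BALB/c mice, 1 x 10^5/well in RPMI-1640 with 10% FCS and gentamicin, 1 h at 37 °C, 5% CO2. Infected with promastigotes (1 x 10^6/well), 4 h at 35 °C. Extract 50-12.5 µg/mL (24, 48, 72 h) or isolated compounds (72 h) at 35 °C. Giemsa staining; 200 cells counted per replicate. Infection index = % infected macrophages × mean amastigotes per macrophage. IC50 by non-linear dose-response regression.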

The test system of assay [2] is fibroblast cells (NIH/3T3). Nature of the assay: Cytotoxicity assay. Type of assay: cell-based, murine. Conditions: for IC50: Mus musculus, NIH3T3, 48 h; for NIH/3T3 SI (selectivity index): SI = IC50 mammalian cell/IC50 amastigotes (µg/mL). The essentials:
(§1)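 Cells exposed 48 h at 37 °C, 5% CO2, to four concentrations (0.25-250 µg/mL) in triplicate. Amphotericin B reference (0.025-25 µg/mL); DMSO vehicle control. SRB read-out: fixation in cold 20% TCA, 30 min at 4 °C; 0.1% SRB in 1% acetic acid, 30 min; dye solubilised in 10 mM Trizma; OD 540 nm. IC50 by non-linear regression. SI = mammalian-cell IC50 / amastigote IC50.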

For assay [3], the system named is Murine macrophages (J774.A1). Nature of the assay: Cytotoxicity assay. Type of assay: cell-based. Conditions: for IC50: Mus musculus, J774.A1, 48 h; for J774.A1 SI (selectivity index): SI = IC50 mammalian cell/IC50 amastigotes (µg/mL). The essentials:
as §1

For assay [4], the system named is NO production by L. amazonensis infected cells. Nature of the assay: Nitric oxide. The format is cell-based, BALB/c mice. To be noted: for production of nitric oxide (NO): treated infected cells, concentration not given; for NO production: vs untreated infected cells. The essentials: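 Supernatants were taken from infected BALB/c peritoneal macrophages treated as in the amastigote assay. Nitrite was quantified against a sodium nitrite standard curve (1-10 µM in RPMI). Results are mean ± SD, compared with untreated infected cells by Student's t test.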

Assay [5] relates to axenic amastigotes of Leishmania donovani. Conditions: ref Weniger et al. 2006, Kunert et al. 2008; cited from earlier work.
The test system of assay [6] is promastigotes of Leishmania donovani. Conditions: ref Camacho et al. 2000; cited from earlier work.
[7] abbreviates: read-out: Intracellular amastigotes IC50.
Setting [8] is: read-out: Intracellular amastigotes IC50 (µM).

Read-outs that look alike come from different tables or passages of the source.

For the molecule `C[C@@H]1[C@H](O)[C@@H](C)/C=C/C=C/C=C/C=C/C=C/C=C/C=C/[C@H](O[C@@H]2O[C@H](C)[C@@H](O)[C@H](N)[C@@H]2O)C[C@@H]2O[C@](O)(C[C@@H](O)C[C@@H](O)[C@H](O)CC[C@@H](O)C[C@@H](O)CC(=O)O[C@H]1C)C[C@H](O)[C@H]2C(=O)O` [Amphotericin B, reference compound], the IC50 came to 0.03 µg/mL in assay [1] (setting [7]); 0.035 µM in assay [1] (setting [8]); 2.2 µg/mL in assay [2] (read-out: NIH/3T3 IC50); 2.2 µM in assay [2] (read-out: NIH/3T3 IC50 (µM)); 4.3 µg/mL in assay [3] (read-out: J774.A1 IC50); 4.7 µM in assay [3] (read-out: J774.A1 IC50 (µM)). In addition, in assay [2], the “NIH/3T3 SI (selectivity index)” value is reported as 73. Also, in assay [3], the “J774.A1 SI (selectivity index)” value stood at 143.3.

In the case of `O=c1cc(-c2ccc(O)c(-c3c(O)cc4oc(-c5ccc(O)cc5)cc(=O)c4c3O)c2)oc2cc(O)cc(O)c12` [Robustaflavone, robustaflavone], the “reduction of infection index” value in assay [1] (12.5 µg/mL) came out at 90.8%. Also, the IC50 was determined as 2.8 µg/mL in assay [1] (setting [7]); 5.3 µM in assay [1] (setting [8]); 25.5 µg/mL in assay [2] (read-out: NIH/3T3 IC50); 47.4 µM in assay [2] (read-out: NIH/3T3 IC50 (µM)); 3.1 µg/mL in assay [3] (read-out: J774.A1 IC50); 5.7 µM in assay [3] (read-out: J774.A1 IC50 (µM)). The “NIH/3T3 SI (selectivity index)” value in assay [2] is given as 9.1. Besides, the “J774.A1 SI (selectivity index)” value in assay [3] is reported as 1.1. Also, the NO release entry in assay [4] (highest concentration tested, 72 h) is given as “increased”. Also, the “production of nitric oxide (NO)” value in assay [4] is “higher”.

In the case of `O=c1cc(-c2ccc(O)c(-c3c(O)cc(O)c4c(=O)cc(-c5ccc(O)cc5)oc34)c2)oc2cc(O)cc(O)c12` [Amentoflavone, amentoflavone], the “reduction of infection index” value in assay [1] (all concentrations tested, compared to the control) is recorded as “greater than 90.6%”; in assay [1] (highest concentration (3 µg/mL)), roughly 100%. Further, the IC50 in assay [1] (setting [7]) was 0.1 µg/mL; in assay [1] (setting [8]), 0.2 µM; in assay [2] (read-out: NIH/3T3 IC50), 2.2 µg/mL; in assay [2] (read-out: NIH/3T3 IC50 (µM)), 4 µM; in assay [3] (read-out: J774.A1 IC50), 3 µg/mL; in assay [3] (read-out: J774.A1 IC50 (µM)), 5.5 µM. Also, in assay [2], the “NIH/3T3 SI (selectivity index)” value is 22. In addition, in assay [3], the “J774.A1 SI (selectivity index)” value is 30. Besides, the NO production result was “significantly lower” in assay [4] (0.75 µg/mL, 72 h, p < 0.01) and “significantly lower” in assay [4] (1.5 µg/mL, 72 h, p < 0.05). The “production of nitric oxide (NO)” value in assay [4] is listed as “lower”. For the same molecule, the “activity on axenic amastigotes” value in assay [5] is “not active”. Further, the activity on promastigotes entry in assay [6] was “poor activity”.
